# Laboratory results: BindingDB's records for doi:10.1021/jm100027p (Emory University, 2010)
# Legend:
# [1] = molecular target: Glutamate receptor ionotropic, NMDA 1/2A (Rattus norvegicus, UniProt Q00959+P35439); experiment: Antagonist activity at rat recombinant NR1-NR2A receptor expressed in Xenopus oocytes at holding potential of -40mV by two-electrode voltage-clamp electrophysiology
# Outline: (§1)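 Oocytes expressing rat NR1-1a with NR2A, NR2B, NR2C or NR2D, clamped at −40 mV in Ba2+/HEPES recording solution pH 7.4, 23°C. Current evoked by 100 μM glutamate plus 30 μM glycine. Final DMSO 0.05-0.5%, 5-7 inhibitor concentrations, ≥4 oocytes each. IC50 from Hill fit of normalized mean composite data. […] Some NR2A oocytes given BAPTA-AM or K-BAPTA.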
# [2] = molecular target: Glutamate receptor ionotropic, NMDA 1/2C (Rattus norvegicus, UniProt Q00961+P35439); experiment: Antagonist activity at rat recombinant NR1-NR2C receptor expressed in Xenopus oocytes at holding potential of -40mV by two-electrode voltage-clamp electrophysiology; outline: as §1
# [3] = molecular target: Glutamate receptor ionotropic, NMDA 1/2B (Rattus norvegicus, UniProt Q00960+P35439); experiment: Antagonist activity at rat recombinant NR1-NR2B receptor expressed in Xenopus oocytes at holding potential of -40mV by two-electrode voltage-clamp electrophysiology
# Outline: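 Oocytes expressed rat NR1-1a/NR2B and were held at −40 mV, 23°C, pH 7.4 HEPES-buffered saline. Currents were activated by 100 μM glutamate plus 30 μM glycine. 5-7 inhibitor concentrations were tested, ≥4 oocytes each, normalized to control. IC50 came from Hill fits, minimum fixed at 0 unless indicated. Responses >75% of control at 100 μM were reported as >300 μM.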
# [4] = molecular target: Glutamate receptor 1 (Rattus norvegicus, UniProt P19490); experiment: Antagonist activity at rat recombinant GLuR1 expressed in Xenopus oocytes assessed as inhibition of glutamate-induced current by two-electrode voltage-clamp electrophysiology
# Outline: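 Two-electrode voltage clamp at −40 mV on Xenopus oocytes expressing rat GluR1, perfused with 90 NaCl, 1.0 KCl, 0.5 BaCl2, 0.005 EDTA, 10 HEPES (mM), pH 7.4, 23°C; activated by 100 μM glutamate. From 20 mM DMSO stocks, 5-7 concentrations, ≥4 oocytes each. Hill fit to mean composite curves normalized to control, minimum usually fixed at 0. Response >75% at 100 μM reported as >300 μM.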
# Sequence of Glutamate receptor ionotropic, NMDA 1/2C (Q00961 whole entry, other chains not shown): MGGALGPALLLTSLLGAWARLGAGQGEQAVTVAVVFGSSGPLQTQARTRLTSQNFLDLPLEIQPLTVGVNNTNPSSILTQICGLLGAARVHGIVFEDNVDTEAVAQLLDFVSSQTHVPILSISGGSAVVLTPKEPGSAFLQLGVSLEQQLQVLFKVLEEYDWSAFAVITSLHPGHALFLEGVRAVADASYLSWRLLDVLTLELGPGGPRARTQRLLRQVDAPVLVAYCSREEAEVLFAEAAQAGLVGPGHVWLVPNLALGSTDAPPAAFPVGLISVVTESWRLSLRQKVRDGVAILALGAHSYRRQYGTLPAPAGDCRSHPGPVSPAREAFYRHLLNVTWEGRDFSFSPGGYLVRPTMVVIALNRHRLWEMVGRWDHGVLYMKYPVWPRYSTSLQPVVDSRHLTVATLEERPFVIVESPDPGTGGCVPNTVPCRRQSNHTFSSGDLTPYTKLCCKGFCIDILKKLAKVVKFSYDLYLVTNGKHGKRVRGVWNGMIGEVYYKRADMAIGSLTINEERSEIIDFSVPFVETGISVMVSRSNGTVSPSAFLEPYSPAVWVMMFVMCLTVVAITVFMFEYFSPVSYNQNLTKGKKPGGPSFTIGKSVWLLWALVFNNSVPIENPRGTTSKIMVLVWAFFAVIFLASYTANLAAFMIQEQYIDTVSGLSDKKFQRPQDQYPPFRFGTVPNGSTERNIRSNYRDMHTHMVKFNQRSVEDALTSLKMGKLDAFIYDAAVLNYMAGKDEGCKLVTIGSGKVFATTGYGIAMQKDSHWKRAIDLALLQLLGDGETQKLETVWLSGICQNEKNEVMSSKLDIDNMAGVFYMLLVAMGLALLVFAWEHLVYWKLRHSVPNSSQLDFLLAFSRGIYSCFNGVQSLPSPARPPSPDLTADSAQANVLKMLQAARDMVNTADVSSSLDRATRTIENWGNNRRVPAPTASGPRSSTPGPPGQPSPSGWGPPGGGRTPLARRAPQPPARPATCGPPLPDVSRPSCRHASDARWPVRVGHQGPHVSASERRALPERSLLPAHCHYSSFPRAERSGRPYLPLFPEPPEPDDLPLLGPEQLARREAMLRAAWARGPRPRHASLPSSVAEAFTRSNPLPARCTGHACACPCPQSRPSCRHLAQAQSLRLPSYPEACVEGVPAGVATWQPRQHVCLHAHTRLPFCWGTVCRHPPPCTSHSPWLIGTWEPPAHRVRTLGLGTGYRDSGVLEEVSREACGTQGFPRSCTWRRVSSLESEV
# Sequence of Glutamate receptor ionotropic, NMDA 1/2B (Q00960 whole entry, other chains not shown): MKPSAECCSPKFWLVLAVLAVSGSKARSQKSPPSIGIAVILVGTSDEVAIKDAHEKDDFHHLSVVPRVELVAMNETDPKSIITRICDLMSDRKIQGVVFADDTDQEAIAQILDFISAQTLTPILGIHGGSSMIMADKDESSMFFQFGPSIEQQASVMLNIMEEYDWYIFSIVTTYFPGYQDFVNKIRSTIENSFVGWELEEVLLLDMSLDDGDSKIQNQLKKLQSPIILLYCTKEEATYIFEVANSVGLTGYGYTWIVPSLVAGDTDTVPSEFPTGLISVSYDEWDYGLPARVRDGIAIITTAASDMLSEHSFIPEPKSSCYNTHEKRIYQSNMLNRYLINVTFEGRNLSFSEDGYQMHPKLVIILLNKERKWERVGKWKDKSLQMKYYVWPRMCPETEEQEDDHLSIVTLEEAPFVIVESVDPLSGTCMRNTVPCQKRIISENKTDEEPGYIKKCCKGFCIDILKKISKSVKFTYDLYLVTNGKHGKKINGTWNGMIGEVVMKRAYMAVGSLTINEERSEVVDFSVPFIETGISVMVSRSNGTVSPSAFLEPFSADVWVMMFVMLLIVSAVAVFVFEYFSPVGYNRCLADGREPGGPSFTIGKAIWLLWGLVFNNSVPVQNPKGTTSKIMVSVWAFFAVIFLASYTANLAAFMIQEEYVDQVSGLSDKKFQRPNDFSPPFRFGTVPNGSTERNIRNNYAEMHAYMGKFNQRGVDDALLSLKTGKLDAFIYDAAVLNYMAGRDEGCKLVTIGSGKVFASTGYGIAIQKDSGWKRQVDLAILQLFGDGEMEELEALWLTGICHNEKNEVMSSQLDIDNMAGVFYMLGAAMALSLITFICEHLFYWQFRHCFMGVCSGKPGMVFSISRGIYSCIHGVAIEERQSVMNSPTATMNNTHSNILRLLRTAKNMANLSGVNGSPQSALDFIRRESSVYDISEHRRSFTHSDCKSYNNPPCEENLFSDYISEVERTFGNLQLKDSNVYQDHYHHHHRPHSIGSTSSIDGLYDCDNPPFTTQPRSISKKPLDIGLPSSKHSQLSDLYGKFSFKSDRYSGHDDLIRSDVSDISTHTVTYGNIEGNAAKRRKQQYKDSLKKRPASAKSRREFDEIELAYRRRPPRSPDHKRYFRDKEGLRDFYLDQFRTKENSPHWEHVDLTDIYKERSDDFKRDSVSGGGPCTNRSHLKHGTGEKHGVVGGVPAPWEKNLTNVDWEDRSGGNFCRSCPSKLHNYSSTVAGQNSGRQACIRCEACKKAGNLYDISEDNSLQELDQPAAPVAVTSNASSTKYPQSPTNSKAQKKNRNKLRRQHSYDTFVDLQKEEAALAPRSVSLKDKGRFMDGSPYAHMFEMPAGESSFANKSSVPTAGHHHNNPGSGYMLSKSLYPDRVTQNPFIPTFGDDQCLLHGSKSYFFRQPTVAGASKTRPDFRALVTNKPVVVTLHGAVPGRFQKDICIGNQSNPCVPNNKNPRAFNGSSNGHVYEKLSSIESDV
# Sequence of Glutamate receptor ionotropic, NMDA 1/2A (Q00959 whole entry, other chains not shown): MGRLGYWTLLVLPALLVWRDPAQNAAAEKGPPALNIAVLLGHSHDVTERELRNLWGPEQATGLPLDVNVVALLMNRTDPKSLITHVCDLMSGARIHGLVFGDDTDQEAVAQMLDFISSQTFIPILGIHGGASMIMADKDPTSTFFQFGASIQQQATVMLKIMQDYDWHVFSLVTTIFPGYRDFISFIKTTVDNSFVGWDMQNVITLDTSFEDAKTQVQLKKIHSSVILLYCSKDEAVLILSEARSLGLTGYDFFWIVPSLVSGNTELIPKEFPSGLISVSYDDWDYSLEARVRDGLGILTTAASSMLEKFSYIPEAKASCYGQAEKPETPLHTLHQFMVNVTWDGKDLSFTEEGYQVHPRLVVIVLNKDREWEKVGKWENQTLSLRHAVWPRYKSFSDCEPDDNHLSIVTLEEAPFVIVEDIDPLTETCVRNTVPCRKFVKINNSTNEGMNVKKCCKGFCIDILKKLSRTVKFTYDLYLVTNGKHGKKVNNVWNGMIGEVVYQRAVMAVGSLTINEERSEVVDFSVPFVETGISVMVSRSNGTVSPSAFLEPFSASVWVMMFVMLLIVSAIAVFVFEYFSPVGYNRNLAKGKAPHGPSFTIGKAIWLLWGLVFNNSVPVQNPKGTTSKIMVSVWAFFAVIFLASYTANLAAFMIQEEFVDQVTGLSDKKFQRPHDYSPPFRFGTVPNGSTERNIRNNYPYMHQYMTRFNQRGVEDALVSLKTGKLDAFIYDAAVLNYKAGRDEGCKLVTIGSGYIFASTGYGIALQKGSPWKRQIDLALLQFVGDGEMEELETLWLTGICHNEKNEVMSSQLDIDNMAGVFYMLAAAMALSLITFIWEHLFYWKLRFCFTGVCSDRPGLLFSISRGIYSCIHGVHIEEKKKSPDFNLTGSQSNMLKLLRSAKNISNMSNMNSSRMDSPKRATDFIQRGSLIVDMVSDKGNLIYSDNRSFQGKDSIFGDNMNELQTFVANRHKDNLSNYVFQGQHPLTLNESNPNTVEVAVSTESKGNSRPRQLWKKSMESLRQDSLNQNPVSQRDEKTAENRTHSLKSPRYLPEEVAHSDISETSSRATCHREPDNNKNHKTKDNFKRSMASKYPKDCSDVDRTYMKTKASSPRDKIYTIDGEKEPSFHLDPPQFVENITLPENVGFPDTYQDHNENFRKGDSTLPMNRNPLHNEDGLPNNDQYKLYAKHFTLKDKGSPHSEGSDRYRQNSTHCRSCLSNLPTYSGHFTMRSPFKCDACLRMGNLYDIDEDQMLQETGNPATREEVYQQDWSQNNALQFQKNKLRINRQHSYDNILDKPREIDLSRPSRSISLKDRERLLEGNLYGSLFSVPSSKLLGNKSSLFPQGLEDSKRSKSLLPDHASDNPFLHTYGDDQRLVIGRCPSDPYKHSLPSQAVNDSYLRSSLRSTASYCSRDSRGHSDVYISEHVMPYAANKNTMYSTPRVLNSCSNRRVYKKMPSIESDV
# Sequence of Glutamate receptor 1 (P19490 whole entry, the tested form may be a part): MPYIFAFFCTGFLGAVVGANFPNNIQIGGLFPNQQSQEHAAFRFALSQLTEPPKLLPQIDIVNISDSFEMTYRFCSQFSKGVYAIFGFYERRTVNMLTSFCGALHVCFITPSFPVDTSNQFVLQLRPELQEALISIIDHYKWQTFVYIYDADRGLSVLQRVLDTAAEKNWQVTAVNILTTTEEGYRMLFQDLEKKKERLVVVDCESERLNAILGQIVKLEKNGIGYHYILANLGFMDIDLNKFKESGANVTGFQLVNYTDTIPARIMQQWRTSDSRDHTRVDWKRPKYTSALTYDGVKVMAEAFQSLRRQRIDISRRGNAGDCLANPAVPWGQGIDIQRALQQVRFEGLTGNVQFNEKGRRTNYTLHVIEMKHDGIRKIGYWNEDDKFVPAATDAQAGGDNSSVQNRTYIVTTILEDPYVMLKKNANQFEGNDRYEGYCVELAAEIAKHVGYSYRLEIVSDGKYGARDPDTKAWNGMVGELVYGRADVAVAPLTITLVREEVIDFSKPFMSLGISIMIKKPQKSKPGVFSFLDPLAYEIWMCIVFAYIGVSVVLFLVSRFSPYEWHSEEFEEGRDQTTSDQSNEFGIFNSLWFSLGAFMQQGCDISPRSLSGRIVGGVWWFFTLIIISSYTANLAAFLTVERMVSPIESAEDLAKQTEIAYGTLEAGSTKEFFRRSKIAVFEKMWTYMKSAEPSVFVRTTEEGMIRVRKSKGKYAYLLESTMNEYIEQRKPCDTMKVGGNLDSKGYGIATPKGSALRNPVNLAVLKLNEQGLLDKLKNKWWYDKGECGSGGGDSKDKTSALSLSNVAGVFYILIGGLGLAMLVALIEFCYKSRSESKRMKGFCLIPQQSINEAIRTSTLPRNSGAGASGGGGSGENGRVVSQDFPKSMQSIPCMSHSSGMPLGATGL
structure (smiles),measurement,setting,value
O=C(O)c1ccc(-n2c(/C=C/c3cccc([N+](=O)[O-])c3)nc3ccc(Cl)cc3c2=O)cc1 [(E)-4-(6-Chloro-2-(3-nitrostyryl)-4-oxoquinazolin-3(4H)-yl)-benzoic Acid],IC50,[1],16 µM
same,IC50,[2],2 µM
same,IC50,[3],13 µM
same,IC50,[4],7 µM
